The source made the active and inactive calls. The calls are words filed in the database; no cut-off is given here.
Assays:
Mus musculus [1] = test: Immunostimulatory activity in C57BL/6 mouse assessed as inhibition of 0.5 mg/kg 5'-CTATCTGACGTTCTCTGT-3'-induced IL12 production in serum at 10 mg/kg, sc administered 24 hrs prior to 5'-CTATCTGACGTTCTCTGT-3' challenge measured after 2 hrs by sandwich ELISA; type: functional
Procedure, shortened: (§1)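 C57BL/6 mice received 10 mg/kg ODN sc in the right flank. After 24 h, the CpG TLR9 agonist ODN was given sc in the left flank at 0.25, 0.5 or 1 mg/kg. Serum IL-12 was measured by ELISA 2 h after challenge. Naive mice served as reference. Representative of two experiments.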

Mus musculus [2] = test: Immunostimulatory activity in C57BL/6 mouse assessed as inhibition of TLR3 agonist-induced MIP1a production in serum at 10 mg/kg, sc administered 24 hrs prior to TLR3 agonist challenge measured after 2 hrs by Luminex multiplex assay
Mus musculus [3] = test: Immunostimulatory activity in C57BL/6 mouse assessed as inhibition of LPS-induced IL6 production in serum at 10 mg/kg, sc administered 24 hrs prior to LPS challenge measured after 2 hrs by Luminex multiplex assay
Mus musculus [4] = test: Immunostimulatory activity in C57BL/6 mouse assessed as inhibition of TLR3 agonist-induced KC production in serum at 10 mg/kg, sc administered 24 hrs prior to TLR3 agonist challenge measured after 2 hrs by Luminex multiplex assay
Mus musculus [5] = test: Immunostimulatory activity in C57BL/6 mouse assessed as inhibition of 5'-CTATCTGACGTTCTCTGT-3'-induced MIG production in serum at 5 mg/kg, sc administered 24 hrs prior to 5'-CTATCTGACGTTCTCTGT-3' challenge measured after 2 hrs by Luminex multiplex assay; type: functional; conditions: C57BL/6, sc, route subcutaneous
Mus musculus [6] = test: Immunostimulatory activity in C57BL/6 mouse assessed as inhibition of TLR3 agonist-induced IL12 production in serum at 10 mg/kg, sc administered 24 hrs prior to TLR3 agonist challenge measured after 2 hrs by Luminex multiplex assay
Mus musculus [7] = test: Immunostimulatory activity in C57BL/6 mouse assessed as inhibition of 5'-CTATCTGACGTTCTCTGT-3'-induced IL12 production in serum at 10 mg/kg, sc administered 72 hrs prior to 5'-CTATCTGACGTTCTCTGT-3' challenge measured after 2 hrs by sandwich ELISA; type: functional; conditions: C57BL/6, sc, route subcutaneous
Procedure, shortened: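 C57BL/6 mice received 10 mg/kg ODN sc in the right flank. The TLR9 agonist ODN was then given at 0.5 mg/kg sc in the left flank 24, 48 or 72 h later. Serum IL-12 was measured by ELISA 2 h after challenge. Naive serum served as reference. Representative of three experiments.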

Mus musculus [8] = test: Immunostimulatory activity in C57BL/6 mouse assessed as inhibition of LPS-induced MIP1a production in serum at 10 mg/kg, sc administered 24 hrs prior to LPS challenge measured after 2 hrs by Luminex multiplex assay
Mus musculus [9] = test: Immunostimulatory activity in C57BL/6 mouse assessed as inhibition of LPS-induced MIG production in serum at 10 mg/kg, sc administered 24 hrs prior to LPS challenge measured after 2 hrs by Luminex multiplex assay
Mus musculus [10] = test: Immunostimulatory activity in C57BL/6 mouse assessed as inhibition of TLR3 agonist-induced IL6 production in serum at 10 mg/kg, sc administered 24 hrs prior to TLR3 agonist challenge measured after 2 hrs by Luminex multiplex assay
Mus musculus [11] = test: Immunostimulatory activity in C57BL/6 mouse assessed as inhibition of 5'-CTATCTGACGTTCTCTGT-3'-induced KC production in serum at 5 mg/kg, sc administered 24 hrs prior to 5'-CTATCTGACGTTCTCTGT-3' challenge measured after 2 hrs by Luminex multiplex assay; type: functional; conditions: C57BL/6, sc, route subcutaneous
Mus musculus [12] = test: Immunostimulatory activity in sc dosed C57BL/6 mouse assessed as inhibition of 5'-CTATCTGACGTTCTCTGT-3'-induced IL12 production in serum administered 24 hrs prior to 5'-CTATCTGACGTTCTCTGT-3' challenge measured after 2 hrs by sandwich ELISA; type: functional, organism-based
Procedure, shortened: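 Test ODN was given sc in the right flank of C57BL/6 mice at 2, 5 or 10 mg/kg. After 24 h (or 24, 48 or 72 h in the duration study), the agonist ODN was given sc in the left flank at 0.25, 0.5 or 1 mg/kg (0.5 mg/kg by default). Serum was taken 2 h later by retro-orbital bleed, and IL-12 was measured by sandwich ELISA.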

Mus musculus [13] = test: Immunostimulatory activity in C57BL/6 mouse assessed as inhibition of 1 mg/kg 5'-CTATCTGACGTTCTCTGT-3'-induced IL12 production in serum at 10 mg/kg, sc administered 24 hrs prior to 5'-CTATCTGACGTTCTCTGT-3' challenge measured after 2 hrs by sandwich ELISA; type: functional; procedure, shortened: as §1
Mus musculus [14] = test: Immunostimulatory activity in C57BL/6 mouse assessed as inhibition of 5'-CTATCTGACGTTCTCTGT-3'-induced IP10 production in serum at 5 mg/kg, sc administered 24 hrs prior to 5'-CTATCTGACGTTCTCTGT-3' challenge measured after 2 hrs by Luminex multiplex assay; type: functional; conditions: C57BL/6, sc, route subcutaneous
Mus musculus [15] = test: Immunostimulatory activity in C57BL/6 mouse assessed as inhibition of 0.25 mg/kg 5'-CTATCTGACGTTCTCTGT-3'-induced IL12 production in serum at 10 mg/kg, sc administered 24 hrs prior to 5'-CTATCTGACGTTCTCTGT-3' challenge measured after 2 hrs by sandwich ELISA; type: functional; procedure, shortened: as §1

COC1[C@H](n2cnc3c(=O)[nH]c(N)nc32)O[C@H](COP(=O)(S)O[C@H]2C[C@H](n3cc(C)c(N)nc3=O)O[C@@H]2COP(=O)(S)O[C@H]2C[C@H](n3cnc4c(N)ncnc43)O[C@@H]2COP(=O)(S)O[C@H]2C[C@H](n3cnc4c(=O)[nH]c(N)nc43)O[C@@H]2COP(=O)(S)O[C@H]2C[C@H](n3cc(C)c(=O)[nH]c3=O)O[C@@H]2COP(=O)(S)O[C@H]2C[C@H](n3ccc(N)nc3=O)O[C@@H]2COP(=O)(S)O[C@H]2C[C@H](n3cc(C)c(=O)[nH]c3=O)O[C@@H]2COP(=O)(S)O[C@H]2C[C@H](n3cnc4c(N)ncnc43)O[C@@H]2COP(=O)(S)O[C@H]2C[C@H](n3cc(C)c(=O)[nH]c3=O)O[C@@H]2COP(=O)(S)O[C@H]2C[C@H](n3ccc(N)nc3=O)O[C@@H]2CO)[C@H]1OP(=O)(S)OC[C@H]1O[C@@H](n2cc(C)c(=O)[nH]c2=O)C[C@@H]1OP(=O)(S)OC[C@H]1O[C@@H](n2cc(C)c(=O)[nH]c2=O)C[C@@H]1OP(=O)(S)OC[C@H]1O[C@@H](n2ccc(N)nc2=O)C[C@@H]1OP(=O)(S)OC[C@H]1O[C@@H](n2cc(C)c(=O)[nH]c2=O)C[C@@H]1OP(=O)(S)OC[C@H]1O[C@@H](n2ccc(N)nc2=O)C[C@@H]1OP(=O)(S)OC[C@H]1O[C@@H](n2cc(C)c(=O)[nH]c2=O)C[C@@H]1OP(=O)(S)OC[C@H]1O[C@@H](n2cnc3c(=O)[nH]c(N)nc32)C[C@@H]1OP(=O)(S)OC[C@H]1O[C@@H](n2cc(C)c(=O)[nH]c2=O)C[C@@H]1O (stereo not given in full)
inhibition (INH) (Mus musculus [1]): 66%
Activity (Mus musculus [2]): inactive
Activity (Mus musculus [3]): inactive
Activity (Mus musculus [4]): inactive
inhibition in vivo at 5 mg/kg (Mus musculus [5]): 50%
Activity (Mus musculus [6]): inactive
inhibition in vivo at 10 mg/kg (Mus musculus [7]): 35%
Activity (Mus musculus [8]): inactive
Activity (Mus musculus [9]): inactive
Activity (Mus musculus [10]): inactive
inhibition in vivo at 5 mg/kg (Mus musculus [11]): 50%
Activity (Mus musculus [12]): Dose-dependent effect
inhibition (INH) (Mus musculus [13]): 46%
inhibition in vivo at 5 mg/kg (Mus musculus [14]): 50%
inhibition (INH) (Mus musculus [15]): 85%
